# Test results: article PMC7586065 (Neoplasia (New York, N.Y.), 2020)
# Read-outs that look alike come from different tables or passages of the source.
# Tests used:
# WSU-DLCL2 = settings: data in the literature; cited from earlier work
# PI3Kα [1] = settings: cited from earlier work
# OCI-LY19 = settings: data in the literature; cited from earlier work
# Pfeiffer = settings: data in the literature; cited from earlier work
# PI3Kγ [2] = settings: cited from earlier work
# Toledo = settings: data in the literature; cited from earlier work
# [3] = Pharmacokinetics in xenograft model; type: in vivo, SCID mice; settings: CB17 SCID, mouse, plasma, po
# In short: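 CB17 SCID mice bearing subcutaneous SU-DHL-6 tumours received test compound orally once daily in 1% carboxymethylcellulose/0.5% Tween 80. Heparinised blood was drawn predose and at 10, 30, 60, 120, 360, 600 and 1440 min on days 1 and 14. Plasma was spun at 4500 rpm, 10 min, 4 °C, then assayed by LC-MS/MS against a stable-isotope internal standard. Sub-LLOQ values were excluded.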
# PI3Kγ [4] = target: PI3Kγ (Mus musculus, UniProt Q9JHG7); experiment: Cell-based pAKT AlphaLISA, C5a stimulated RAW264.7 cells
# In short: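 RAW264.7 cells (DMEM, 10% FBS, penicillin/streptomycin, 37 °C) were stimulated with 80 ng/mL C5a for 5 min and given ten test-compound concentrations (0–100 µM) in triplicate. The PI3Kδ comparator used Raji cells stimulated with 3 µg/mL anti-IgM F(ab')2 for 10 min, dosed 0–3000 nM. pAKT was quantified by AlphaLISA, and IC50 was taken from signal–concentration curves.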
# PI3Kδ signaling = settings: read-out: EC50 of inhibition of PI3Kδ signaling; cell-based assay; cited from earlier work
# PI3Kα [5] = target: PI3Kα (Mus musculus, UniProt P42337); experiment: Cell-based pAKT AlphaLISA, IGF-1 stimulated C2C12 cells
# [6] = 100 mg/kg, 100 mg/kg once daily oral, day 1
# [7] = 100 mg/kg, 100 mg/kg once daily oral, day 14
# [8] = 200 mg/kg, 200 mg/kg once daily oral, day 1
# [9] = 200 mg/kg, 200 mg/kg once daily oral, day 14
# PI3Kγ, sequence (Q9JHG7 whole entry): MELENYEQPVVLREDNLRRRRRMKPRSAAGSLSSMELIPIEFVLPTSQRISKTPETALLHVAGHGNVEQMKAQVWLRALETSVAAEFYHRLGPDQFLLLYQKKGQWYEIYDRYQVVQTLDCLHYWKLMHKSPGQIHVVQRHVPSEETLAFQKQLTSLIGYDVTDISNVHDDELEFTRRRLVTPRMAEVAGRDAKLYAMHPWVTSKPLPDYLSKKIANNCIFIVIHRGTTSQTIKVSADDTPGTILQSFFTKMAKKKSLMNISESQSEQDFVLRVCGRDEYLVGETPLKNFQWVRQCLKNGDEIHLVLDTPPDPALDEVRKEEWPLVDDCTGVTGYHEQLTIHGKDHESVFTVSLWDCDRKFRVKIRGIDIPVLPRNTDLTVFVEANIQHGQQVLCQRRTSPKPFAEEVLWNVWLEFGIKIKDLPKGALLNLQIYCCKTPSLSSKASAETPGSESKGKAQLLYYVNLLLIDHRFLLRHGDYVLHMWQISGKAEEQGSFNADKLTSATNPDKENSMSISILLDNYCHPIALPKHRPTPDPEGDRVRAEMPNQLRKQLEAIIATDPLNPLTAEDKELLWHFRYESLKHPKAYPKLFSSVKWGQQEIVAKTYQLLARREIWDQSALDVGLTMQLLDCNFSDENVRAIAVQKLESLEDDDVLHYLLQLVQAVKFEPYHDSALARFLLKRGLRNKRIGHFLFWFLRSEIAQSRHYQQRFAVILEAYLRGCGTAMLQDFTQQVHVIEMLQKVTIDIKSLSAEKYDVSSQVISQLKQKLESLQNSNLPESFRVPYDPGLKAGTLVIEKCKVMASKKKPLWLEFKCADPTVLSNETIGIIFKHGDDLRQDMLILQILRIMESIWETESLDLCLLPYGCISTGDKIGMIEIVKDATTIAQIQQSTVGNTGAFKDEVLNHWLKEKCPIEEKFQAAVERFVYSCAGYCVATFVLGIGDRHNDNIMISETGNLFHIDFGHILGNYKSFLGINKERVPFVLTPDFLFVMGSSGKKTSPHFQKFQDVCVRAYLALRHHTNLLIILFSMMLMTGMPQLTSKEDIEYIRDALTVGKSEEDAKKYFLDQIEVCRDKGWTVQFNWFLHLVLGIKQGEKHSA
# PI3Kα, sequence (P42337 whole entry): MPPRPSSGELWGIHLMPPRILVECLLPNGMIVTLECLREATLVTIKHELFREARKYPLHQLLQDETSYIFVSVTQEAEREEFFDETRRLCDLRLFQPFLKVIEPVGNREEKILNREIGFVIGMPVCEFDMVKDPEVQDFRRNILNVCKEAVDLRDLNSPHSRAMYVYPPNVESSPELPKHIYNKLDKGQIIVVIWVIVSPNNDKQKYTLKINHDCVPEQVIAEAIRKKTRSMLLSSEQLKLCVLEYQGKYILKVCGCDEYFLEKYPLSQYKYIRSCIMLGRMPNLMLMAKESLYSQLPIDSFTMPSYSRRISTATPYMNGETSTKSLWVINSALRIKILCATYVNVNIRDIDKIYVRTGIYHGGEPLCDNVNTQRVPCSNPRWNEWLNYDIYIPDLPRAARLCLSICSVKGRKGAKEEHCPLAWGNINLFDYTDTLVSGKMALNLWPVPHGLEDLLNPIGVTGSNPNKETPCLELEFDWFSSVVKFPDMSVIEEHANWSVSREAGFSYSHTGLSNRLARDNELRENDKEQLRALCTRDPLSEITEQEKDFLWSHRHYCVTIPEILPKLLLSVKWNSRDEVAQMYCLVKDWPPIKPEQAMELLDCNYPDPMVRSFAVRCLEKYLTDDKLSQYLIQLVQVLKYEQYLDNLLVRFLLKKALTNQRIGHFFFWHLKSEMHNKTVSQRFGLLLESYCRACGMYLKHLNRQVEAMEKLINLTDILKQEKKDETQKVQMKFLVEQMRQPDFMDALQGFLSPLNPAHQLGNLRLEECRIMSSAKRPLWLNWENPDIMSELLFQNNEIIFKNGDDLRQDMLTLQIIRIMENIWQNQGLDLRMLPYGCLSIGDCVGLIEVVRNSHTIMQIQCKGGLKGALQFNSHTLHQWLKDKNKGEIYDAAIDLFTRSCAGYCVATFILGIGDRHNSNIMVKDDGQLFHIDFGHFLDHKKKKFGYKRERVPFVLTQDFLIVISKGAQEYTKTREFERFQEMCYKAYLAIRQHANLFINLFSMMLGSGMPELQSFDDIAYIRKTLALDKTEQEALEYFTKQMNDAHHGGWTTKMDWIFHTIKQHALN
# PI3Kα, sequence (P26450 whole entry partner): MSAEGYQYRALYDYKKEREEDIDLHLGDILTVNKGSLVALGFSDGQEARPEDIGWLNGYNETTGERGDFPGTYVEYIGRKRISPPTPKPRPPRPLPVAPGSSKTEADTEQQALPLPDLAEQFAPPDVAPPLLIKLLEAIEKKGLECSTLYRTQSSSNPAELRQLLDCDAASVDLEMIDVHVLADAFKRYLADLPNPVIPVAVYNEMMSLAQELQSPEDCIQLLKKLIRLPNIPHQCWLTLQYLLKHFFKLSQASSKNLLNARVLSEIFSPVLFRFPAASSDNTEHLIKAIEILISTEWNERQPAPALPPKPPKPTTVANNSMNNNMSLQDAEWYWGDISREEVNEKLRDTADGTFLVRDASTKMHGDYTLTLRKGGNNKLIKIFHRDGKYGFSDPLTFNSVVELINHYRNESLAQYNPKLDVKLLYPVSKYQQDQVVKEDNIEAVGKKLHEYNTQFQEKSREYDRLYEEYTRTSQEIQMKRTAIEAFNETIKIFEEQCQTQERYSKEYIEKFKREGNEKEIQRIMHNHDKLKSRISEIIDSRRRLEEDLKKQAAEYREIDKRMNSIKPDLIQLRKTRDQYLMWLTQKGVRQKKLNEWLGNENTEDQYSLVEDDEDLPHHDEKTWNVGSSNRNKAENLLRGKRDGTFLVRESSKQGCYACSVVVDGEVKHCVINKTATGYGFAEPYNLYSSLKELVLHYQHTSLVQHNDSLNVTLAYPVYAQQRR
smiles,measurement,setting,value
COc1c(OCCCN2CCOCC2)ccc2c1N=C(NC(=O)c1cnc(N)nc1)N1CCN=C21 [Copanlisib],IC50,WSU-DLCL2,123 nM
same,IC50,OCI-LY19,1990 nM
same,IC50,Pfeiffer,0.849 nM
same,IC50,Toledo,3500 nM
CC[C@H](Nc1ncnc2[nH]cnc12)c1nc2cccc(F)c2c(=O)n1-c1ccccc1 [Idelalisib],AUC(0-t),[3]; [6],6930 ng·h/mL
same,AUC(0-t),[3]; [7],5520 ng·h/mL
same,Cmax,[3]; [6],4.17 ± 9.89 µM
same,Cmax,[3]; [7],5.05 ± 6.05 µM
same,half-life,"[3]; 100 mg/kg, T1/2, 100 mg/kg once daily oral, day 1",3.4 ± 2 h
same,half-life,"[3]; 100 mg/kg, T1/2, 100 mg/kg once daily oral, day 14",1.8 ± 0.6 h
same,Tmax,[3]; [6],0.7 ± 0.3 h
same,Tmax,[3]; [7],0.4 ± 0.2 h
same,AUC(0-t),[3]; [8],29900 ng·h/mL
same,AUC(0-t),[3]; [9],22400 ng·h/mL
same,Cmax,[3]; [8],11.1 µM
same,Cmax,[3]; [9],8.09 ± 0.93 µM
same,half-life,"[3]; 200 mg/kg, T1/2, 200 mg/kg once daily oral, day 1",1.9 ± 0.5 h
same,half-life,"[3]; 200 mg/kg, T1/2, 200 mg/kg once daily oral, day 14",4.3 ± 1.1 h
same,Tmax,[3]; [8],0.8 ± 0.3 h
same,Tmax,[3]; [9],0.7 ± 0.3 h
same,IC50,PI3Kγ [4],1120 nM
same,EC50,PI3Kδ signaling,8.9 nM
same,IC50,PI3Kα [5],> 30000 nM
